Test results: ChEMBL document CHEMBL3352608, “Medicinal chemistry optimization of antiplasmodial imidazopyridazine hits from high throughput screening of a softfocus kinase library: part 2” (J Med Chem, 2014)
≈ marks a conversion by molar mass, not a printed value.

Assays:
[1] = Selectivity index, ratio of IC50 for CHO cells to IC50 for Plasmodium falciparum; format: toxicity, cell-based; details: hamster, read-out: Ratio IC50
[2] = tested on: Liver microsome; assay: Metabolic stability in rat liver microsomes assessed as compound remaining after 30 mins; format: ADME; details: 0.5 h
Outline: (§1)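 One-point microsomal stability test: compound incubated 30 min with human, rat or mouse liver microsomes; percentage of parent remaining measured.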

[3] = tested on: CHO; assay: Cytotoxicity against CHO cells; format: cell-based, Cricetulus griseus; details: chinese hamster
[4] = tested on: Plasmodium falciparum; assay: Antiplasmodial activity against Plasmodium falciparum NF54 by [3H]hypoxanthine incorporation assay; format: functional, organism-based
Outline: (§2)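 Modified [3H]-hypoxanthine incorporation assay on P. falciparum asexual cultures, chloroquine and artesunate as references in every run. IC50 values are means of ≥2 independent experiments; individual values mostly within 2-fold (maximum 3-fold).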

[5] = tested on: Plasmodium falciparum; assay: Antiplasmodial activity against Plasmodium falciparum K1 by [3H]hypoxanthine incorporation assay; format: functional, organism-based; outline: as §2
[6] = Plasma concentration in mouse infected with Plasmodium berghei ANKA at 50 mg/kg/day, po after 4 hrs by HPLC analysis; format: ADME, organism-based; parameters: route oral
Outline: (§3)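 P. berghei-infected mice dosed orally at 50 mg/kg daily for 4 days; blood sampled 1, 4 and 24 h after the first dose and analysed by HPLC for drug levels.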

[7] = tested on: CHO cells (Cricetulus griseus); assay: Cytotoxicity against Chinese hamster CHO cells
[8] = Plasma concentration in mouse infected with Plasmodium berghei ANKA at 50 mg/kg/day, po after 24 hrs by HPLC analysis; format: ADME, organism-based; parameters: route oral; outline: as §3
[9] = tested on: Liver; assay: Metabolic stability in mouse liver microsomes assessed as compound remaining after 30 mins; format: ADME; details: 0.5 h; outline: as §1
[10] = Aqueous solubility of the compound at pH 6.5; format: physicochemical; details: buffer
[11] = tested on: CHO cells (Cricetulus griseus); assay: Selectivity index, ratio of IC50 for Chinese hamster CHO cells to IC50 for Plasmodium falciparum
[12] = tested on: Liver microsome; assay: Metabolic stability in human liver microsomes assessed as compound remaining after 30 mins; format: ADME; details: 0.5 h; outline: as §1
[13] = target: Voltage-gated inwardly rectifying potassium channel KCNH2 (Homo sapiens, UniProt Q12809); assay: Inhibition of human ERG channel by patch clamp technique
[14] = tested on: Plasmodium berghei; assay: Antimalarial activity against Plasmodium berghei ANKA infected in mouse assessed as reduction in parasitemia at 50 mg/kg/day, po qd administered for 4 days relative to control; format: functional; parameters: Activity: scale not given: the % may be the effect or the level left
Outline: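 Mice (n = 3) infected with GFP-transfected P. berghei ANKA; compound in HPMC suspension vehicle given orally once daily at 4, 24, 48 and 72 h after infection. Blood collected day 4 (96 h post-infection); parasitemia by flow cytometry (detection limit 0.1%). Activity = difference in mean % parasitemia between control and treated groups, as % of control.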

[15] = Aqueous solubility of the compound at pH 2; format: physicochemical; details: buffer
[16] = Plasma concentration in mouse infected with Plasmodium berghei ANKA at 50 mg/kg/day, po after 1 hr by HPLC analysis; format: ADME, organism-based; parameters: route oral; outline: as §3

Voltage-gated inwardly rectifying potassium channel KCNH2, sequence (Q12809 whole entry): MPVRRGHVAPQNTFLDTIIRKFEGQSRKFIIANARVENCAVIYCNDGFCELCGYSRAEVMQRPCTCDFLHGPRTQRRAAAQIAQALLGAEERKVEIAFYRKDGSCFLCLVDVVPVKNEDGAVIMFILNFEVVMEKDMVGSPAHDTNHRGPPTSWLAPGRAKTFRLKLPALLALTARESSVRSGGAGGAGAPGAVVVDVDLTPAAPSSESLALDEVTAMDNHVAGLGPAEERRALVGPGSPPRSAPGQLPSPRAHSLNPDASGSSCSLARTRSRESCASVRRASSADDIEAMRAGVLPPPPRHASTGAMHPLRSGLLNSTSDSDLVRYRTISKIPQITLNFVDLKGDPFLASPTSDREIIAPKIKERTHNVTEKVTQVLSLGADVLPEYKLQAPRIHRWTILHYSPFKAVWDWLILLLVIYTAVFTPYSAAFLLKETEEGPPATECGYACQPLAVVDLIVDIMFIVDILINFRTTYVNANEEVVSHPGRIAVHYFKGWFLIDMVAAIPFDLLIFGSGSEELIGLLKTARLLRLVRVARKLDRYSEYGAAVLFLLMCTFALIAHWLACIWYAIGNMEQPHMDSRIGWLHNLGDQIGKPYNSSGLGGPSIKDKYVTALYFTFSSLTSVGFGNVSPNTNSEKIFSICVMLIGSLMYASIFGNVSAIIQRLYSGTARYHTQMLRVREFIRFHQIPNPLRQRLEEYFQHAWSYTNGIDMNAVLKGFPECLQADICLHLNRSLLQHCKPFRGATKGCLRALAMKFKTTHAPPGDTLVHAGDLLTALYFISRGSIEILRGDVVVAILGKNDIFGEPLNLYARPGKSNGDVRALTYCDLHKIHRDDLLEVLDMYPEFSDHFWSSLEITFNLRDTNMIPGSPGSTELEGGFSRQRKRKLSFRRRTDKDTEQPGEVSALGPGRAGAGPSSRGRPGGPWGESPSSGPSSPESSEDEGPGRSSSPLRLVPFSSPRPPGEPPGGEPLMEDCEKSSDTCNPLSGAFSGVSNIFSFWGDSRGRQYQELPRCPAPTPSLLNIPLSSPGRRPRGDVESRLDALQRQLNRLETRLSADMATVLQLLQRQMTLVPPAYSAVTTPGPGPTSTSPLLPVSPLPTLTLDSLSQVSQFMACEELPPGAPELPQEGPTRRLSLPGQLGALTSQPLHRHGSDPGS

| Structure (SMILES) | selectivity ratio [1] | Stability [2] | Activity [3] | IC50 [4] [nM] | IC50 [5] [nM] | concentration at 4 h [6] [nM] | Activity [7] | concentration at 24 h [8] [nM] | Stability [9] | solubility [10] [µM] | selectivity ratio [11] | Stability [12] | IC50 [13] [nM] | Activity [14] [%] | MSD [14] [days] | solubility [15] [µM] | concentration at 1 h [16] [nM] |
| --- | --- | --- | --- | --- | --- | --- | --- | --- | --- | --- | --- | --- | --- | --- | --- | --- | --- |
| CS(=O)(=O)c1ccc(-c2cnc3ccc(-c4cccc(S(=O)(=O)CCCN)c4)nn23)cc1 | > 1000 | Stable | Non-toxic | 3 | 2.6 | < 10 | Non-toxic | < 10 | Stable | > 200 | > 1000 | Stable | > 33000 | <40 | 4 | > 200 |  |
| CS(=O)(=O)c1ccc(-c2cnc3ccc(-c4cncc(S(C)(=O)=O)c4)nn23)cc1 |  |  |  | 96 | 82 |  |  |  |  | < 5 |  |  |  |  |  | < 5 |  |
| O=S(=O)(c1cccc(-c2ccc3ncc(-c4ccc(-c5nnn[nH]5)cc4)n3n2)c1)C1CC1 |  |  |  | 43 | 25 |  |  |  |  | 183 (≈ 81.2 µg/mL) |  |  | > 33000 | <40 | 4 | < 5 |  |
| CS(=O)(=O)c1cccc(-c2ccc3ncc(-c4ccc(C(=O)O)cc4)n3n2)c1 | > 1000 |  | Non-toxic |  |  |  | Non-toxic |  |  |  | > 1000 |  |  |  |  |  |  |
| CS(=O)(=O)c1cccc(-c2ccc3ncc(-c4ccc(N)nc4)n3n2)c1 |  |  |  | 23 | 19 |  |  |  |  | < 5 |  |  |  |  |  | 192 (≈ 70.2 µg/mL) |  |
| CS(=O)(=O)c1cccc(-c2ccc3ncc(-c4ccc(S(C)(=O)=O)nc4)n3n2)c1 |  |  |  | 12 | 9.9 |  |  |  |  | < 5 |  |  |  |  |  | < 5 |  |
| C[S+]([O-])c1cccc(-c2ccc3ncc(-c4ccc(C(N)=O)cc4)n3n2)c1 (configuration not stated) |  |  |  | 103 |  |  |  |  |  | < 5 |  |  |  |  |  | 112 (≈ 42.2 µg/mL) |  |
| CS(=O)(=O)c1cncc(-c2ccc3ncc(-c4cncc(S(C)(=O)=O)c4)n3n2)c1 |  |  |  | 636 | 473 |  |  |  |  | 53 (≈ 22.8 µg/mL) |  |  |  |  |  | 183 (≈ 78.6 µg/mL) |  |
| CS(=O)(=O)c1cccc(-c2ccc3ncc(-c4cncc(S(C)(=O)=O)c4)n3n2)c1 |  |  |  | 58 | 42 |  |  |  |  | < 5 |  |  |  |  |  | 16 (≈ 6.86 µg/mL) |  |
| CS(=O)(=O)c1cncc(-c2ccc3ncc(-c4ccc(S(C)(=O)=O)nc4)n3n2)c1 |  |  |  | 808 | 610 |  |  |  |  | 13 (≈ 5.58 µg/mL) |  |  |  |  |  | 52 (≈ 22.3 µg/mL) |  |
| CS(=O)(=O)c1cccc(-c2ccc3ncc(-c4ccc(S(=O)(=O)CCCN)cc4)n3n2)c1 | > 1000 | Stable | Non-toxic | 11 | 9.4 |  | Non-toxic |  | Stable | 180 (≈ 84.7 µg/mL) | > 1000 | Stable |  |  |  | > 200 |  |
| CS(=O)(=O)c1cccc(-c2ccc3ncc(-c4ccc(C(=O)N5CCC(O)C5)cc4)n3n2)c1 (configuration not stated) |  | Stable |  | 18 | 21 | < 10 |  | < 10 | Stable | 177 (≈ 81.9 µg/mL) |  | Stable | > 33000 | <40 | 4 | 191 (≈ 88.3 µg/mL) |  |
| CS(=O)(=O)c1ccc(-c2cnc3ccc(-c4ccnc(C(F)(F)F)c4)nn23)cc1 | > 1000 |  | Non-toxic | 45 | 26 |  | Non-toxic |  |  | < 5 | > 1000 |  |  |  |  | 5.4 (≈ 2.26 µg/mL) |  |
| C[S+]([O-])c1ccc(-c2cnc3ccc(-c4cccc([S+](C)[O-])c4)nn23)cc1 (configuration not stated) |  | Unstable |  | 35 | 30 | 760 |  |  | Unstable | 192 (≈ 75.9 µg/mL) |  | Unstable | 12000 | 99.8 | 25 | 205 (≈ 81.1 µg/mL) | 2440 |
